# High-throughput results (PubChem)
# CCR6 antag – CCR6 receptor antagonists, primary screen, cell-based, CHO-K1, luminescence, beta-arrestin, uHTS. CHO-K1 CCR6 PathHunter beta-arrestin, CCL20-stimulated. C-C chemokine receptor type 6 (Homo sapiens), P51684. hit rate 0.49% among 340,000. inhibition, % at 20 µM;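 active = compounds whose inhibition of the agonist-driven luminescence signal at 20 µM reaches about 50%, limit read from the data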;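 note: cells stimulated with CCL20 at 14 nM final; plate controls were DMSO with CCL20 for no effect and DMSO without agonist for full effect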
# Target sequence (P51684 whole entry, looked up): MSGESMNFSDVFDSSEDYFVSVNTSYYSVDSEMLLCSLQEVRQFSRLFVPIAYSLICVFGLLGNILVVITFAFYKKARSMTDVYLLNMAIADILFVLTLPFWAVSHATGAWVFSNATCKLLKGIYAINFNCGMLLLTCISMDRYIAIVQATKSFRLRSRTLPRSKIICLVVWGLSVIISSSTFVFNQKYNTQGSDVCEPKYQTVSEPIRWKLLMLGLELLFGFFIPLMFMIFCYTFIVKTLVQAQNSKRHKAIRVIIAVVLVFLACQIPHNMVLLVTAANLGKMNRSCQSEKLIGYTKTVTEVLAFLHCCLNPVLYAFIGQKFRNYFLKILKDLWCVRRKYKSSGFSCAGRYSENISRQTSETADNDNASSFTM
# APJ antagonist – antagonists of human apelin receptor APJ, primary screen, CHO-K1 cells, beta-arrestin complementation, luminescence; inhibition, % at 20 µM; hit rate 0.32% among 330,000; AID 2521, 2010;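 active = inhibition above about 40% at 20 µM, limit read from the data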;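 note: cells challenged with 10 nM apelin-13 agonist together with compound; plate controls were apelin-13 plus DMSO wells for no effect and DMSO wells lacking apelin-13 for full effect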
# APJ ag – agonists of human apelin receptor APJ, primary screen, CHO-K1 cells, PathHunter beta-arrestin, luminescence; P35414; hit rate 0.11% among 330,000; activation, % at 20 µM; 0% DMSO wells, 100% apelin;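 active = activation more than six SD over the plate average, tested at 20 µM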;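 note: 0% = DMSO alone and 100% = apelin-13 at 10 nM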
#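 Test system: CHO-K1 APJ beta-arrestin complementation cell line | Compound: Single test compound dose, 20 µM final, 1% DMSO | Incubation: Compound 90 min 25 °C, reagent 1 h | Measured by: beta-gal luminescence | Read-out basis: APJ–arrestin association signal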
# CXCR6 inh – CXCR6 receptor inhibitors, primary screen, cell-based, beta-arrestin, luminescence, CHO-K1 PathHunter, 1536-well | AID 602244, 2012 | inhibition, % at 20 µM | hit rate 0.36% among 360,000 | C-X-C chemokine receptor type 6 (Homo sapiens), O00574; in the data active = inhibition above about 34%, passing the limit was not always enough;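 note: antagonist mode with CXCL16 agonist at 10 nM final; 0% = 10 nM CXCL16 with DMSO and 100% = unstimulated wells without agonist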
# B2AR ag – beta2AR agonists driving receptor internalization, primary screen, cell-based, FAP fluorogen, flow cytometry; AID 504454, 2011; Beta-2 adrenergic receptor (Homo sapiens), P07550; response, % (test concentration not listed); Am2.2-beta2AR cells; hit rate 0.43% among 340,000;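 active = response above a set limit, near 3 SD of response in nonfluorescent compounds, cut at about 42% in these data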
# EBI2 block – EBI2 receptor antagonists, beta-arrestin recruitment, primary screen, cell-based, luminescence, 7a,25-OHC stimulation, uHTS; G-protein coupled receptor 183 (Homo sapiens), P32249; 7a,25-OHC stimulated; inhibition, % at 5 µM; hit rate 0.81% among 360,000; AID 651636, 2012; in the data active = inhibition above about 38%;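 note: enzyme fragment complementation signal reports receptor beta-arrestin coupling in cells; 0% = agonist plus DMSO wells and 100% = wells without agonist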
# CXCR6 confirm – CXCR6 receptor antagonists, confirmation, cell-based, single concentration, beta-arrestin, luminescence | AID 602409, 2012 | hit rate 65% among 700 | CHO-K1 CXCR6 PathHunter beta-arrestin | shares compounds with CXCR6 inh | inhibition, % at 20 µM;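 active = mean inhibition over four retests above 40%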;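 note: receptor stimulated with 10 nM CXCL16 agonist; beta-galactosidase fragment complementation upon beta-arrestin recruitment to receptor; plate controls were CXCL16 plus DMSO for no effect and DMSO without CXCL16 for full effect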
# EBI2 conf – EBI2 antagonist hit retest, beta-arrestin, confirmation, cell-based, single concentration, luminescence, 7a,25-OHC stimulation; AID 651997, 2013; hit rate 29% among 2,400; shares compounds with EBI2 block; inhibition, % at 5 µM; 7a,25-OHC antagonism;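 active = inhibition of at least 50%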
# EBI2 ag – EBI2 agonist activity of antagonist hits, confirmation, counter-screen for EBI2 antagonist project, cell-based, single concentration, agonist mode, luminescence; EBI2-expressing cells, 60 min; 0% vehicle, 100% 7α,25-dihydroxycholesterol control; activation, % at 5 µM; shares compounds with EBI2 block; 2,400 tested, under 10 active;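 active = activation of at least 50%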
# bGal cs – E. coli beta-galactosidase enzyme inhibition, confirmation, counter-screen for EBI2 antagonist project, biochemical, luminescence, single concentration; shares compounds with EBI2 block; purified beta-galactosidase, luminescent Galacton Star, 15 min; hit rate 1% among 2,400; inhibition, % at 5 µM;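 active = replicate-average signal at least 3 plate SD below neutral wells, shown as high inhibition, flagging enzyme-inhibiting false positives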;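 note: 0% = DMSO wells with enzyme and 100% = wells lacking enzyme; higher means stronger loss of beta-gal luminescence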
# An asterisk follows results filed as active; x = no result shown. Rows were chosen to be rich in hits. Some 1.8% of all compounds tested hit in one or more screens of this group.
SMILES,CCR6 antag,APJ antagonist,APJ ag,CXCR6 inh,B2AR ag,EBI2 block,CXCR6 confirm,others
COc1ccc(OC(=O)N(C)C[C@@H]2OCc3cnnn3CCCC(=O)N([C@H](C)CO)C[C@@H]2C)cc1,x,x,x,90*,x,-6,4,
NC(=Nc1ccccc1)NN=Cc1c[nH]c2ccccc12,3,x,x,-4,34,-14,x,
COC(=O)C1=C(C(=O)OC)SC2(S1)C(C(=O)OC)=C(C(=O)OC)Sc1c2ssc1=O,86*,x,x,68*,58*,-12,56*,
COc1ccc(C2CC(c3c(O)n(CCc4ccccc4)c(=O)[nH]c3=O)=NN2)cc1OC (stereo not given),104*,4,-13,90*,1,0,104*,
CNc1cc(Cl)c2nonc2c1[N+](=O)[O-],98*,x,x,100*,106*,80*,103*,
COC(=O)C1=C(c2ccc(C(C)=O)cc2)C[C@@H]2CC[C@H]1N2C(=O)NCCOc1ccccc1Cl,14,-19,-3,-2,-6,-10,x,
Cn1c(O)c(C2=NNC(c3ccc(Cl)cc3)C2)c(=O)n(C)c1=O (stereo not given),56*,14,-4,34*,1,-6,112*,
COc1ccc(OC(=O)N(C)C[C@@H]2OCc3cnnn3CCCC(=O)N([C@@H](C)CO)C[C@H]2C)cc1,x,x,x,1,x,0,x,
C[C@H]1[C@@H](OS(=O)(=O)O)C[C@@H]2C[C@H]([C@@H](O)c3cc(=O)[nH]c(=O)[nH]3)NC3=NC[C@H]1N32,15,x,x,7,-3,-1,x,
CCCN(CCC)C1Cc2cc(OC)c(OC)cc2C1,4,-11,0,2,6,-2,x,
CC1([N+](=O)[O-])COP(=O)(NC2CC2)OC1 (stereo not given),8,x,x,1,-2,-5,x,
CCOC(=O)C1(c2ccccc2)CCN(CCC(=O)Nc2ccc(C(=O)OC)cc2)CC1,14,10,-2,2,2,13,x,
COc1ccc(CCn2c(O)c(C=NCc3cccnc3)c(=O)[nH]c2=O)cc1OC,13,7,0,5,-4,-6,x,
C[C@@H]1CN([C@@H](C)CO)C(=O)CCCn2nncc2CO[C@H]1CN(C)C(=O)Oc1cccc2ccccc12,x,x,x,2,x,5,x,
CCOC(=O)C1(c2ccccc2)CCN(CCC(=O)Nc2ccc(OC)cc2)CC1,x,x,x,-1,x,52*,x,EBI2 conf=41;EBI2 ag=4;bGal cs=4
CCCCCCCCn1sccc1=O,105*,26,-4,99*,35,61*,105*,
O=C(COc1ccccc1)N1CCN(CCN2C(=O)c3cccc4cccc(c34)C2=O)CC1,8,-17,2,1,-7,50*,x,EBI2 conf=16;EBI2 ag=1;bGal cs=4
COC(=O)C1=C(c2cccc(C#N)c2)C[C@@H]2CC[C@H]1N2C(=O)NC1CCCCC1,16,-8,-5,4,-3,6,x,
CCOC(=O)C1(c2ccccc2)CCN(CCC(=O)Nc2cccc(Br)c2)CC1,14,10,-2,-7,19,59*,x,EBI2 conf=27;EBI2 ag=0;bGal cs=1
